# Results published in ChEMBL document CHEMBL5104216, “Fragment-Sized Thiazoles in Fragment-Based Drug Discovery Campaigns: Friend or Foe?” (ACS Med Chem Lett, 2022).
# How the values were obtained:
# [1] = Redox activity of compound assessed as redox index at 100 uM in presence of 1 mM DTT measured by HRP-PR assay; type: physicochemical
# How it was run: (§1)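 H2O2 from redox cycling, with or without DTT, detected with horseradish peroxidase-phenol red (HRP-PR).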
# [2] = Redox activity of compound assessed as redox index at 1 uM measured by resazurin assay; type: physicochemical
# How it was run: (§2)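 Free radicals formed by redox cycling with DTT detected with resazurin by fluorimetric read-out. Spectral interference checked.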
# [3] = biological target: UDP-N-acetylglucosamine 1-carboxyvinyltransferase (Escherichia coli K-12) (UniProt P0A749); experiment: Inhibition of recombinant Escherichia coli MurA assessed as residual activity at 500 uM using UDP-N-acetylglucosamine as substrate preincubated for 30 mins in presence of 1 mM DTT followed by substrate addition and measured by malachite green based colorimetric assay relative to control
# Chain of UDP-N-acetylglucosamine 1-carboxyvinyltransferase (Escherichia coli K-12) (P0A749 whole entry): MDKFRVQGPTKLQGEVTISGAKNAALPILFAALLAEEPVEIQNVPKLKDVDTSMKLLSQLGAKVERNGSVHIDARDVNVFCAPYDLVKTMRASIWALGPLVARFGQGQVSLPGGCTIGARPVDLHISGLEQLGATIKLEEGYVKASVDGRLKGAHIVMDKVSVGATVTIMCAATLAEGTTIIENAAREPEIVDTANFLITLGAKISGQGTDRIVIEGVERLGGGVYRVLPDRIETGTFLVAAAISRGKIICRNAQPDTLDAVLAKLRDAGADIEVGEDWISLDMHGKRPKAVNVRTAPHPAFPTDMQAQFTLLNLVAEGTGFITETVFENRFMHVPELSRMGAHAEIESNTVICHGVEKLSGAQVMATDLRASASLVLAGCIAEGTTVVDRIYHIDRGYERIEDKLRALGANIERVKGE
# [4] = Redox activity of compound assessed as redox index at 100 uM measured by HRP-PR assay; type: physicochemical; how it was run: as §1
# [5] = Redox activity of compound assessed as redox index at 100 uM measured by H2DCFDA assay; type: physicochemical
# How it was run: (§3)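 Reactive oxygen species, with or without the reducing agent TCEP, detected with the fluorescent probe H2DCFDA. Compound spectral interference (autofluorescence) checked under the assay conditions.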
# [6] = system: Mycobacterium tuberculosis; experiment: Inhibition of Mycobacterium tuberculosis MetAP1a assessed as residual activity at 625 uM using L-methionine 7-amido-4-methylcoumarin as fluorogenic substrate and measured by fluorescence based assay
# How it was run: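 Kinetic fluorescence assay in which the enzyme hydrolyses L-methionine 7-amido-4-methylcoumarin to fluorescent 7-amino-4-methylcoumarin. Compounds were tested at 500–625 μM, and activity was called at <50% residual activity. Spectral interference was checked by measuring absorbance at the excitation and emission wavelengths and compound autofluorescence.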
# [7] = biological target: UDP-N-acetylglucosamine 1-carboxyvinyltransferase (Escherichia coli K-12) (UniProt P0A749); experiment: Inhibition of recombinant Escherichia coli MurA assessed as residual activity at 500 uM using UDP-N-acetylglucosamine as substrate and measured by malachite green based colorimetric assay relative to control
# How it was run: (§4)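 Screened at 500–625 μM with malachite green colorimetric read-out. Activity threshold was <50% residual activity.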
# [8] = biological target: D-alanine--D-alanine ligase B (Escherichia coli K-12) (UniProt P07862); experiment: Inhibition of recombinant Escherichia coli DdlB assessed as residual activity at 500 uM using D-alanine as substrate incubated for 20 mins and measured by malachite green based colorimetric assay relative to control; how it was run: as §4
# [9] = Thiol reactivity of compound measured by TNB2- assay; type: physicochemical
# How it was run: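 Reactivity toward the thiol surrogate TNB2– in a nonproteinaceous setting without TCEP. Reversibility tested by adding TCEP and checking that absorbance was restored.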
# [10] = Redox activity of compound assessed as redox index at 10 uM measured by resazurin assay; type: physicochemical; how it was run: as §2
# [11] = Redox activity of compound assessed as redox index at 100 uM in presence of 100 uM TCEP measured by H2DCFDA assay; type: physicochemical; how it was run: as §3
# [12] = biological target: UDP-N-acetylglucosamine 1-carboxyvinyltransferase (Escherichia coli K-12) (UniProt P0A749); experiment: Inhibition of recombinant Escherichia coli MurA assessed as residual activity at 500 uM using UDP-N-acetylglucosamine as substrate preincubated for 30 mins followed by substrate addition and measured by malachite green based colorimetric assay relative to control
# How it was run: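 E. coli MurA at 500–625 μM with 30 min preincubation before substrate addition. Malachite green colorimetric read-out. Activity threshold was <50% residual activity.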
# [13] = biological target: Replicase polyprotein 1ab (Severe acute respiratory syndrome coronavirus 2) (UniProt P0DTD1); experiment: Inhibition of recombinant SARS-CoV-2 3CLpro expressed in Escherichia coli NiCo21(DE3) assessed as residual activity at 500 uM using DABCYL-KTSAVLQSGFRKME-EDANS as substrate preincubated for 30 mins followed by substrate addition and measured by FRET assay relative to control
# How it was run: (§5)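 Kinetic fluorescence read-out of cleavage of a FRET substrate carrying a DABCYL–EDANS pair. Compounds were tested at 500–625 μM, and <50% residual activity was taken as the activity threshold. To exclude false positives, absorbance at the excitation and emission wavelengths and autofluorescence of the compounds were measured.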
# [14] = biological target: Replicase polyprotein 1ab (Severe acute respiratory syndrome coronavirus 2) (UniProt P0DTD1); experiment: Inhibition of recombinant SARS-CoV-2 3CLpro expressed in Escherichia coli NiCo21(DE3) assessed as residual activity at 500 uM using DABCYL-KTSAVLQSGFRKME-EDANS as substrate preincubated for 30 mins in presence of 1mM DTT followed by substrate addition and measured by FRET assay relative to control; how it was run: as §5
# [15] = Aqueous stability of the compound at pH 7.4 measured after 60 mins by spectrophotometric analysis; type: physicochemical; settings: buffer, pH 7.4, 1 h
# How it was run: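 Followed by spectrophotometry as changes in the compound absorption spectrum over time in 50 mM Tris-HCl pH 7.4, 0.5 mM EDTA, read after 60 min in 96-well microplate format. Compounds with low absorbance were not evaluated.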
Compound,Activity_index [1],Activity_index [2],Activity [3],Activity_index [4],Activity_index [5],Activity [6],Activity [7],Activity [8],Activity [9],Activity_index [10],Activity_index [11],Activity [12],Activity [13],Activity [14],Stability [15]
Nc1nc(C(=O)O)cs1,1,1,107%,1,2.1,155%,1.6%,96%,Active,1.1,1.6,0%,14.2%,84.9%,
CC(C)(C)c1csc(N)n1,1,1.1,106%,1,1.1,128%,5.7%,94%,Active,0.9,0.5,3.5%,13%,79.1%,
CCOC(=O)c1cnc(Br)s1,1,0.9,103%,1,0.9,92.3%,60.1%,90%,,1,1.1,14.9%,10.2%,66.4%,Stable
O=C(O)c1csc(Br)n1,1,0.9,101%,1,1,81.7%,102%,92%,,0.9,1,96%,73.6%,73.7%,Stable
Fc1ccc(-c2csc(Br)n2)cc1F,1,0.9,81.9%,1,0.8,84.4%,89.1%,136%,,0.9,0.9,12%,85.1%,78.9%,Unstable
NCCc1cn(Cc2cscn2)nn1,1,1,110%,0.9,1.2,94%,28.1%,82%,Active,0.9,1.5,0%,87.2%,87.4%,
Cc1cnc(Br)s1,1,0.9,105%,1,0.9,116%,45.2%,77%,Active,1,0.9,8.2%,19.8%,79.1%,
CNc1nnc(C(F)(F)F)s1,1,1,102%,1,1.2,101%,99.5%,98%,,1,1.1,113%,147%,82.3%,Stable
Cc1nc(Br)sc1C(=O)O,1,0.9,102%,1,1.2,43.4%,72.4%,94%,,0.9,1.1,18.5%,100%,92.9%,Stable
Cc1csc(N)n1,1,0.9,102%,1,1,123%,99.3%,90%,,1,0.8,93.3%,96.7%,82.4%,Stable
Nc1nccs1 [AMINOTHIAZOLE],1,0.9,105%,1,0.8,94.6%,88%,95%,,0.9,0.9,39.7%,86.1%,82.5%,Stable
CCOC(=O)c1csc(Br)n1,1,0.9,100%,1,1,90.8%,89.8%,97%,,1,0.9,84%,71.7%,80.7%,Stable
N#Cc1cnc(NC(=O)CC(=O)O)s1,1,0.9,109%,1,0.7,146%,72.3%,96%,,1,0.8,20.3%,93.5%,79.7%,Stable
Brc1cnc(Br)s1,1,0.9,99%,1,0.7,71.7%,13.1%,91%,Active,0.9,1,0%,17.1%,79.9%,
COC(=O)c1csc(Br)n1,1,1.4,104%,1,0.8,88.2%,106%,95%,,0.8,0.9,117%,73.7%,68.6%,Stable
Nc1nc(CC(=O)O)cs1,1,0.9,99.2%,1.1,1.1,125%,90.8%,96%,,1,0.9,79.4%,105%,84.2%,Stable
COC(=O)C(=O)Nc1ncc(Br)s1,1,0.9,112%,1,0.8,156%,81.7%,94%,,1.1,0.8,37.2%,89.5%,66.2%,Unstable
